For experiment [1], the target named is Sodium-dependent dopamine transporter (Rattus norvegicus, UniProt P23977). As to the kind of experiment: Binding affinity towards Dopamine transporter by displacement of [3H]WIN-35428 radioligand from rat brain.
For experiment [2], the target named is Norepinephrine transporter (Rattus norvegicus, UniProt Q9WTR4). As to the kind of experiment: Binding affinity towards norepinephrine transporter by displacement of [3H]nisoxetine radioligand from rat brain. Background: Displacement assays read how much labelled ligand stays bound in the presence of the test substance.
Chain of Norepinephrine transporter (Q9WTR4 whole entry): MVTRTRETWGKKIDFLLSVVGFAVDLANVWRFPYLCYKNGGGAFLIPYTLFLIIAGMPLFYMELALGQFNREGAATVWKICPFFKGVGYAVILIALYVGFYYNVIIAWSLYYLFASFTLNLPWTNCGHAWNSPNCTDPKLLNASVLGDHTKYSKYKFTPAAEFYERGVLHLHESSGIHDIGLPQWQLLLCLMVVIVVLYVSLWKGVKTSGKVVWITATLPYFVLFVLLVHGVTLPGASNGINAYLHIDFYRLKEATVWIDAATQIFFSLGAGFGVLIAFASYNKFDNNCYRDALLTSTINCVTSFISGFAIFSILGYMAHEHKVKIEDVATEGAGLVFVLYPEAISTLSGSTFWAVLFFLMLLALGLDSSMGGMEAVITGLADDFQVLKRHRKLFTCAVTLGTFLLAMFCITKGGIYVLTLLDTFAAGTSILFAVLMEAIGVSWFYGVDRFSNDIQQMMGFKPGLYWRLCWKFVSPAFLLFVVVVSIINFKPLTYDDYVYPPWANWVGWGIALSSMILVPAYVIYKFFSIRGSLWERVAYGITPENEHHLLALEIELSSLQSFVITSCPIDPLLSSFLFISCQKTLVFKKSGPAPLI
For experiment [3], the target named is Sodium-dependent serotonin transporter (Rattus norvegicus, UniProt P31652). As to the kind of experiment: Binding affinity towards serotonin transporter by displacement of [3H]- paroxetine radioligand from rat brain. A digest of the protocol: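 Midbrain tissue (1.5 mg original wet weight) with 0.2 nM [3H]paroxetine in 50 mM Tris, 120 mM NaCl, 5 mM KCl, pH 7.4, for 90 min at room temperature; nonspecific binding defined with 1 μM citalopram. Terminated by filtration through polyethylenimine-soaked GF/B filters with ice-cold buffer washes. Mean ± SE of four triplicate experiments.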
Chain of Sodium-dependent serotonin transporter (P31652 whole entry): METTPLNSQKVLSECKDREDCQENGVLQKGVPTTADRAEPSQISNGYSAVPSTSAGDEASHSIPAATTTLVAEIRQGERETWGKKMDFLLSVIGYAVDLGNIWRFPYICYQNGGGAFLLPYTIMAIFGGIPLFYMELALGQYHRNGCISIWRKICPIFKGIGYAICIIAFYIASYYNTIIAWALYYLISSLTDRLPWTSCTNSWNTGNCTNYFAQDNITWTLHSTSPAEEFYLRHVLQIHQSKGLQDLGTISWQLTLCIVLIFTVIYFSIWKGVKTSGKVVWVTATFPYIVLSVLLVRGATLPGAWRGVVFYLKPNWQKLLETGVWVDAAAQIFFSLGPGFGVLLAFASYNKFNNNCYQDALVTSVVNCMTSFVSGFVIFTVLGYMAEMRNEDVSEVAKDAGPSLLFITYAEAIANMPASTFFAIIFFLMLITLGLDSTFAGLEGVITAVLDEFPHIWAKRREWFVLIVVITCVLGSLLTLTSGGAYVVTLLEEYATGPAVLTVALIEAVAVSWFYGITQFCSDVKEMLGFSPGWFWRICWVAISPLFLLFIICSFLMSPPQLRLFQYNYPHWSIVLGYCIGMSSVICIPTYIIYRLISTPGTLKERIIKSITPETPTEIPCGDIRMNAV

Experiment [4] concerns the target Monoamine transporters; serotonin & dopamine (Rattus norvegicus) (UniProt P31652+P23977). As to the kind of experiment: Ratio between serotonin transporter and Dopamine transporter. The class given is protein assay.
Experiment [5] addresses Monoamine transporters; Norepininephrine & dopamine (Rattus norvegicus) (UniProt P23977+Q9WTR4). As to the kind of experiment: Ratio between norepinephrine and Dopamine transporter. The class given is protein assay.

Chain of Monoamine transporters; serotonin & dopamine (Rattus norvegicus) (P23977 whole entry, looked up): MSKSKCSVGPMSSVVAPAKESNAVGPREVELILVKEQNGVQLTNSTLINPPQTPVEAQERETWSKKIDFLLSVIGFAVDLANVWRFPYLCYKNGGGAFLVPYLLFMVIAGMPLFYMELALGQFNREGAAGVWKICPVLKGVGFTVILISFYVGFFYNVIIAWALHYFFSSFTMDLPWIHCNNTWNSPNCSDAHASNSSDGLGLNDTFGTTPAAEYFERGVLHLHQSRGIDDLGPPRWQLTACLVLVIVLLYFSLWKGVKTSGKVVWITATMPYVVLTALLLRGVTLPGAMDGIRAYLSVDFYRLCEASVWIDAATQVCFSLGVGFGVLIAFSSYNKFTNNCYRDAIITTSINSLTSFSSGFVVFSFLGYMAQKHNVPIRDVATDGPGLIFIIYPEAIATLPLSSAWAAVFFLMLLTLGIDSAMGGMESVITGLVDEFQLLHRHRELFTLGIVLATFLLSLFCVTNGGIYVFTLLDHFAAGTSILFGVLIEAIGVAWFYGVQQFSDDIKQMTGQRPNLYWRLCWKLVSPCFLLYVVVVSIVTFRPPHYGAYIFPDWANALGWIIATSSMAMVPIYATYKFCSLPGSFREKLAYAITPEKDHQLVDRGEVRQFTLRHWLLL
Chain of Monoamine transporters; serotonin & dopamine (Rattus norvegicus) (P31652 whole entry, looked up): as the sequence (P31652 whole entry) above
Chain of Sodium-dependent dopamine transporter (P23977 whole entry): as the sequence (P23977 whole entry, looked up) above

One may read the IC50 as the point on the concentration scale where inhibition reaches its midpoint. A low value points to inhibition by little substance. On to `Cc1ccc([C@H]2C[C@H]3CCC(C2c2nc(-c4ccccc4)no2)N3C)cc1` (some centres undefined), for which the half-inhibitory concentration (IC50) is 2.33 nM in experiment [1], 60 nM in experiment [2] and 1070 nM in experiment [3]. Moreover, the Ratio in experiment [4] worked out at 459; in experiment [5], 26.

`Cc1noc(C2C3CC[C@H](C[C@@H]2c2ccccc2)N3C)n1` (stereo in doubt; 7) [listing 1 of 2 here]: the results for the IC50 in experiment [1], in experiment [2] and in experiment [3] were 204 nM, 35800 nM and 29400 nM, respectively.

As to `Cc1noc(C2C3CC[C@H](C[C@@H]2c2ccccc2)N3C)n1` (stereo in doubt; 8) [listing 1 of 2 here], the Ratio in experiment [4] was determined as 243; in experiment [5] it was 42.

In experiment [2], `COC(=O)[C@@H]1C2CC[C@H](C[C@@H]1c1ccccc1)N2C` displayed an IC50 of 920 nM.

As to `CC(C)OC(=O)C1C2CC[C@H](C[C@@H]1c1ccc(Cl)cc1)N2C` (some centres undefined), the IC50 in experiment [1] was 1.41 nM; in experiment [2], 778 nM; in experiment [3], 1400 nM. Besides, the Ratio in experiment [5] was 551.

Take `CN1C2CC[C@@H]1C[C@H](c1ccc(Cl)cc1)C2c1nc(-c2ccc(Br)cc2)no1` (some centres undefined): the figures for the IC50 in experiment [1], in experiment [2] and in experiment [3] were 3.44 nM, 1830 nM and 106 nM, respectively. Also, the Ratio came out at 31 in experiment [4] and 532 in experiment [5].

`Cc1noc(C2C3CC[C@H](C[C@@H]2c2ccccc2)N3C)n1` (stereo in doubt; 5a) [listing 1 of 2 here]: the concentration for half-maximal inhibition (IC50) in experiment [1] came out at 100 nM; in experiment [2], 7880 nM; in experiment [3], 3830 nM.

In the case of `CN1C2CC[C@@H]1C[C@H](c1ccc(Cl)cc1)C2c1nc(-c2ccc(Cl)cc2)no1` (some centres undefined), the concentration for half-maximal inhibition (IC50) in experiment [1] stood at 4.06 nM; in experiment [2], 4070 nM; in experiment [3] it was 404 nM. For the same compound, the Ratio in experiment [4] was found to be 100; in experiment [5], 1000.

For `Cc1noc(C2C3CC[C@H](C[C@@H]2c2ccccc2)N3C)n1` (stereo in doubt; 5a) [listing 2 of 2 here], the figures for the Ratio in experiment [4] and in experiment [5] were 38 and 79, respectively.

As for `Cc1noc(C2C3CC[C@H](C[C@@H]2c2ccc(Cl)cc2)N3C)n1` (some centres undefined), the IC50 in experiment [2] is 363 nM; in experiment [3], 2580 nM.

For `Cc1noc(C2C3CC[C@H](C[C@@H]2c2ccccc2)N3C)n1` (stereo in doubt; 7) [listing 2 of 2 here], the Ratio worked out at 144 in experiment [4] and 176 in experiment [5].

Take `CC(C)c1noc(C2C3CC[C@H](C[C@@H]2c2ccc(Cl)cc2)N3C)n1` (some centres undefined): the figures for the IC50 in experiment [1], in experiment [2] and in experiment [3] were 6 nM, 135 nM and 3460 nM, respectively. The figures for the Ratio in experiment [4] and in experiment [5] were 577 and 23, respectively.

In the case of `Cc1noc(C2C3CC[C@H](C[C@@H]2c2ccccc2)N3C)n1` (stereo in doubt; 8) [listing 2 of 2 here], the IC50 is 167 nM in experiment [1], 6990 nM in experiment [2] and 40600 nM in experiment [3].

With `CN1C2CC[C@@H]1C[C@H](c1ccc(Cl)cc1)C2c1nc(-c2ccccc2)no1` (some centres undefined), the IC50 in experiment [1] is 1.62 nM; in experiment [2], 245 nM; in experiment [3] it was 195 nM. Further, the Ratio was determined as 120 in experiment [4] and 151 in experiment [5].

With `Cc1noc(C2C3CC[C@H](C[C@@H]2c2ccccc2)N3C)n1` (stereo in doubt; 6) [listing 1 of 2 here], the values for the 50% inhibitory concentration (IC50) in experiment [1], in experiment [2] and in experiment [3] were 1030 nM, 71000 nM and 33100 nM, respectively.

For the compound `COc1ccc(-c2noc(C3C4CC[C@H](C[C@@H]3c3ccc(Cl)cc3)N4C)n2)cc1` (some centres undefined), the half-inhibitory concentration (IC50) in experiment [1] came out at 1.81 nM; in experiment [2], 835 nM; in experiment [3], 337 nM. Besides, the Ratio stood at 186 in experiment [4] and 461 in experiment [5].

Consider `Cc1noc(C2C3CC[C@H](C[C@@H]2c2ccccc2)N3C)n1` (stereo in doubt; 6) [listing 2 of 2 here], for which the Ratio in experiment [4] turned out to be 32; in experiment [5], 69.

With `Cc1ccc([C@H]2C[C@H]3CCC(C2C(=O)Oc2ccccc2)N3C)cc1` (some centres undefined), the results for the IC50 in experiment [1], in experiment [2] and in experiment [3] were 3.27 nM, 5830 nM and 24500 nM, respectively. The Ratio in experiment [5] was determined as 1780.

Turning to `CN1C2CCC1C(C(=O)Oc1ccccc1)C(c1ccc(Cl)cc1)C2` (centres undefined), the concentration for half-maximal inhibition (IC50) is 1.99 nM in experiment [1] and 2960 nM in experiment [2]. Moreover, the Ratio in experiment [5] came to 1490.
